*1 amine or outer side, *2 acyl side, *3 side chain or, on linkers, in order; H or OH if unused. Where a SMILES comes first, the peptide text is derived from it. [ ]: non-standard residue; d: D form. The star is where a group is joined. X2 = O=C(c1cc(N=C=S)ccc1-c1c2ccc(=O)cc-2oc2cc(O)ccc12)*; Gly(N-but-3-enyl) = O=C(CN(CCC=[*:3])[*:1])[*:2]; X5 = C=CCN([C@@H](CC(C)C)C(=O)[*:2])[*:1]; pY = N[C@@H](Cc1ccc(OP(=O)(O)O)cc1)C(=O)O; 3Amb = NCc1cccc(C(=O)O)c1; NH(but-3-enyl) = C=CCCN*; Ahx = NCCCCCC(=O)O; Ava = NCCCCC(=O)O; GABA = NCCCC(=O)O; NHAllyl = C=CCN*
The compounds below were run against T1, SHC-transforming protein 1 (Homo sapiens, UniProt P29353) (assay: Binding affinity to Shc Src homology 2 domain by fluorescence anisotropy).
T1 sequence (P29353 whole entry): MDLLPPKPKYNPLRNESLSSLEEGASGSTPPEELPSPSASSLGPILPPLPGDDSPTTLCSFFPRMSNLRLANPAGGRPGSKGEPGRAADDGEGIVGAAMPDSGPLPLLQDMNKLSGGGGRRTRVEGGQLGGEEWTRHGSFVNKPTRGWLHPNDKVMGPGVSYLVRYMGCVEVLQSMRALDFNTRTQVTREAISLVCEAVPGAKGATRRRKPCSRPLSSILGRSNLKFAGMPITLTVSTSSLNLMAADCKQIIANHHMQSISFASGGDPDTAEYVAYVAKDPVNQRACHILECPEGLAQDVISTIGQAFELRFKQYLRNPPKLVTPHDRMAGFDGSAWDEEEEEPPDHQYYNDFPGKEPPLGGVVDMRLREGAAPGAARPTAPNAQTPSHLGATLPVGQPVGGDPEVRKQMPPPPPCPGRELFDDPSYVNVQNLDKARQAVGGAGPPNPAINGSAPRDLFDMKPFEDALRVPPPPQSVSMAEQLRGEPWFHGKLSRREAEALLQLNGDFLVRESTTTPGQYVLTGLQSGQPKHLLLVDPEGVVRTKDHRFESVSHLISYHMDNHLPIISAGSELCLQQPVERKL
How it was run: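 Direct binding: 5 nM N-terminal fluorescein-labelled peptide in 10 mM HEPES, 150 mM NaCl pH 7.5 with 10% (v/v) DMSO; Shc SH2 protein serially diluted from 100 μM. Excitation 485 nm, parallel and perpendicular emission at 535 nm. Kd from fitting anisotropy versus protein concentration to a single-site binding model.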

Row | Compound | Kd [µM]
1 | CC(C)C[C@H](NC(=O)CNC(=O)[C@H](CCC(N)=O)NC(=O)[C@H](Cc1ccc(OP(=O)(O)O)cc1)NC(=O)c1cc(N=C=S)ccc1-c1c2ccc(=O)cc-2oc2cc(O)ccc12)C(=O)N[C@@H](CO)C(N)=O (HELM PEPTIDE1{[O=C(c1cc(N=C=S)ccc1-c1c2ccc(=O)cc-2oc2cc(O)ccc12)[*:2]].[O=C([C@H](Cc1ccc(OP(=O)(O)O)cc1)N[*:1])[*:2]].Q.G.L.S.[am]}$$$$V2.0) | 12.4
2 | CC(C)C[C@H](NC(=O)CNC(=O)[C@H](CCC(N)=O)NC(=O)[C@H](Cc1ccc(OP(=O)(O)O)cc1)NC(=O)[C@H](CC(C)C)NC(=O)CCNC(=O)c1cc(N=C=S)ccc1-c1c2ccc(=O)cc-2oc2cc(O)ccc12)C(=O)N[C@@H](CO)C(N)=O (HELM PEPTIDE1{[O=C(c1cc(N=C=S)ccc1-c1c2ccc(=O)cc-2oc2cc(O)ccc12)[*:2]].[bAla].L.[O=C([C@H](Cc1ccc(OP(=O)(O)O)cc1)N[*:1])[*:2]].Q.G.L.S.[am]}$$$$V2.0) | 7.6
3 | CC(C)C[C@H](NC(=O)CNC(=O)[C@H](CCC(N)=O)NC(=O)[C@H](Cc1ccc(OP(=O)(O)O)cc1)NC(=O)CCNC(=O)c1cc(N=C=S)ccc1-c1c2ccc(=O)cc-2oc2cc(O)ccc12)C(=O)N[C@@H](CO)C(N)=O (HELM PEPTIDE1{[O=C(c1cc(N=C=S)ccc1-c1c2ccc(=O)cc-2oc2cc(O)ccc12)[*:2]].[bAla].[O=C([C@H](Cc1ccc(OP(=O)(O)O)cc1)N[*:1])[*:2]].Q.G.L.S.[am]}$$$$V2.0) | 1.09
4 | CC(C)C[C@H](NC(=O)CNC(=O)[C@H](CCC(N)=O)NC(=O)[C@H](Cc1ccc(OP(=O)(O)O)cc1)NC(=O)c1cccc(CNC(=O)c2cc(N=C=S)ccc2-c2c3ccc(=O)cc-3oc3cc(O)ccc23)c1)C(=O)N[C@@H](CO)C(N)=O ({X2-3Amb}-[pY]QGLS-NH2) | 5
5 | CC(C)C[C@H](NC(=O)CNC(=O)[C@H](CCC(N)=O)NC(=O)[C@H](Cc1ccc(OP(=O)(O)O)cc1)NC(=O)CCCCCNC(=O)c1cc(N=C=S)ccc1-c1c2ccc(=O)cc-2oc2cc(O)ccc12)C(=O)N[C@@H](CO)C(N)=O ({X2-Ahx}-[pY]QGLS-NH2) | 4.7
6 | CC(C)C[C@H](NC(=O)CNC(=O)[C@H](CCC(N)=O)NC(=O)[C@H](Cc1ccc(OP(=O)(O)O)cc1)NC(=O)[C@H](CC(C)C)NC(=O)CCCCNC(=O)c1cc(N=C=S)ccc1-c1c2ccc(=O)cc-2oc2cc(O)ccc12)C(=O)N[C@@H](CO)C(N)=O ({X2-Ava}-L[pY]QGLS-NH2) | 8.9
7 | CC(C)C[C@H](NC(=O)CNC(=O)[C@H](CCC(N)=O)NC(=O)[C@H](Cc1ccc(OP(=O)(O)O)cc1)NC(=O)CCCCNC(=O)c1cc(N=C=S)ccc1-c1c2ccc(=O)cc-2oc2cc(O)ccc12)C(=O)N[C@@H](CO)C(N)=O ({X2-Ava}-[pY]QGLS-NH2) | 0.35
8 | CC(C)C[C@H](NC(=O)CNC(=O)[C@H](CCC(N)=O)NC(=O)[C@H](Cc1ccc(OP(=O)(O)O)cc1)NC(=O)[C@H](CC(C)C)NC(=O)CCCNC(=O)c1cc(N=C=S)ccc1-c1c2ccc(=O)cc-2oc2cc(O)ccc12)C(=O)N[C@@H](CO)C(N)=O ({X2-GABA}-L[pY]QGLS-NH2) | 8.6

Each compound was assayed against T1, SHC-transforming protein 1 (assay: Displacement of FITC-tagged NH-(CH2)4-CO-phospho-tyrosine-glutamine-glycine-leucine-serine-amide from Shc Src homology 2 domain by fluorescence anisotropy competition assay).
How it was run: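 Competition FA: preformed complex of 2 μM Shc SH2 domain protein and 10 nM FITC reference peptide in 10 mM HEPES, 150 mM NaCl pH 7.5 with 10% (v/v) DMSO; unlabeled competitors serially diluted from 500 μM. Excitation 485 nm, parallel/perpendicular emission 535 nm. Fractional binding from anisotropy; IC50 where spline (order three, three knots) reached one half.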

Row | Compound | IC50 [µM] | Kd [µM]
9 | C=CCNC(=O)[C@H](CC(C)C)N(CC=C)C(=O)CNC(=O)[C@H](CCC(N)=O)NC(=O)[C@H](Cc1ccc(OP(=O)(O)O)cc1)NC(C)=O | 81 | 
10 | CC(=O)N[C@@H](Cc1ccc(OP(=O)(O)O)cc1)C(=O)N[C@@H](CCC(N)=O)C(=O)N(CCCC(C)C)CC(=O)N[C@@H](CC(C)C)C(N)=O | 29 | 
11 | CC#CCN(CC(=O)N[C@@H](CC(C)C)C(N)=O)C(=O)[C@H](CCC(N)=O)NC(=O)[C@H](Cc1ccc(OP(=O)(O)O)cc1)NC(C)=O | 83 | 
12 | CC(=O)N[C@@H](Cc1ccc(OP(=O)(O)O)cc1)C(=O)N[C@@H](CCC(N)=O)C(=O)N(CCCCC#N)CC(=O)N[C@@H](CC(C)C)C(N)=O | 44 | 
13 | CCC#CCN(CC(=O)N[C@@H](CC(C)C)C(N)=O)C(=O)[C@H](CCC(N)=O)NC(=O)[C@H](Cc1ccc(OP(=O)(O)O)cc1)NC(C)=O | 17 | 
14 | CCSCCN(CC(=O)N[C@@H](CC(C)C)C(N)=O)C(=O)[C@H](CCC(N)=O)NC(=O)[C@H](Cc1ccc(OP(=O)(O)O)cc1)NC(C)=O | 34 | 
15 | CC(=O)N[C@@H](Cc1ccc(OP(=O)(O)O)cc1)C(=O)N[C@@H](CCC(N)=O)C(=O)N(CCCC(F)(F)F)CC(=O)N[C@@H](CC(C)C)C(N)=O | 23 | 
16 | C=CCCCN(CC(=O)N[C@@H](CC(C)C)C(N)=O)C(=O)[C@H](CCC(N)=O)NC(=O)[C@H](Cc1ccc(OP(=O)(O)O)cc1)NC(C)=O | 16 | 
17 | C=CCCCCN(CC(=O)N[C@@H](CC(C)C)C(N)=O)C(=O)[C@H](CCC(N)=O)NC(=O)[C@H](Cc1ccc(OP(=O)(O)O)cc1)NC(C)=O | 14 | 
18 | CC(=O)N[C@@H](Cc1ccc(OP(=O)(O)O)cc1)C(=O)N[C@@H](CCC(N)=O)C(=O)N(CCCCF)CC(=O)N[C@@H](CC(C)C)C(N)=O | 40 | 
19 | C=CCNC(=O)[C@H](CC(C)C)NC(=O)CNC(=O)[C@H](CCC(N)=O)NC(=O)[C@H](Cc1ccc(OP(=O)(O)O)cc1)N(CC=C)C(C)=O | 450 | 
20 | C=CCNC(=O)[C@H](CO)NC(=O)[C@H](CC(C)C)N(CC=C)C(=O)CNC(=O)[C@H](CCC(N)=O)NC(=O)[C@H](Cc1ccc(OP(=O)(O)O)cc1)NC(C)=O (Ac-[pY]QG[X5]S-NHAllyl) | 353 | 
21 | C=CCCNC(=O)[C@H](CO)NC(=O)[C@H](CC(C)C)NC(=O)CN(CCC=C)C(=O)[C@H](CCC(N)=O)NC(=O)[C@H](Cc1ccc(OP(=O)(O)O)cc1)NC(C)=O (Ac-[pY]Q[Gly(N-but-3-enyl)]LS-{NH(but-3-enyl)}) | 8 | 
22 | C=CCNC(=O)[C@H](CO)NC(=O)[C@H](CC(C)C)NC(=O)CNC(=O)[C@H](CCC(N)=O)NC(=O)[C@H](Cc1ccc(OP(=O)(O)O)cc1)N(CC=C)C(C)=O (HELM PEPTIDE1{[ac].[C=CCN([C@@H](Cc1ccc(OP(=O)(O)O)cc1)C(=O)[*:2])[*:1]].Q.G.L.S.[C=CCN[*:1]]}$$$$V2.0) | 41 | 
23 | CC(=O)NCCCCC(=O)N[C@@H](Cc1ccc(OP(=O)(O)O)cc1)C(=O)N[C@@H](CCC(N)=O)C(=O)NCC(=O)N[C@@H](CC(C)C)C(=O)N[C@@H](CO)C(N)=O (HELM PEPTIDE1{[ac].[O=C(CCCCN[*:1])[*:2]].[O=C([C@H](Cc1ccc(OP(=O)(O)O)cc1)N[*:1])[*:2]].Q.G.L.S.[am]}$$$$V2.0) |  | 158
24 | CC(=O)N[C@@H](Cc1ccc(OP(=O)(O)O)cc1)C(=O)N[C@@H](CCC(N)=O)C(=O)NCC(=O)N[C@@H](CC(C)C)C(N)=O (HELM PEPTIDE1{[ac].[O=C([C@H](Cc1ccc(OP(=O)(O)O)cc1)N[*:1])[*:2]].Q.G.L.[am]}$$$$V2.0) | 248 | 
25 | C=CCN(CC(=O)N[C@@H](CC(C)C)C(N)=O)C(=O)[C@H](CCC(N)=O)NC(=O)[C@H](Cc1ccc(OP(=O)(O)O)cc1)NC(C)=O (HELM PEPTIDE1{[ac].[O=C([C@H](Cc1ccc(OP(=O)(O)O)cc1)N[*:1])[*:2]].Q.[C=CCN(CC(=O)[*:2])[*:1]].L.[am]}$$$$V2.0) | 26.6 | 
26 | CC(=O)N[C@@H](Cc1ccc(OP(=O)(O)O)cc1)C(=O)N[C@@H](CCC(N)=O)C(=O)N(CCC(C)C)CC(=O)N[C@@H](CC(C)C)C(N)=O (HELM PEPTIDE1{[ac].[O=C([C@H](Cc1ccc(OP(=O)(O)O)cc1)N[*:1])[*:2]].Q.[CC(C)CCN(CC(=O)[*:2])[*:1]].L.[am]}$$$$V2.0) | 17 | 
27 | CCCN(CC(=O)N[C@@H](CC(C)C)C(N)=O)C(=O)[C@H](CCC(N)=O)NC(=O)[C@H](Cc1ccc(OP(=O)(O)O)cc1)NC(C)=O (HELM PEPTIDE1{[ac].[O=C([C@H](Cc1ccc(OP(=O)(O)O)cc1)N[*:1])[*:2]].Q.[CCCN(CC(=O)[*:2])[*:1]].L.[am]}$$$$V2.0) | 25.7 | 
28 | CCN(CC(=O)N[C@@H](CC(C)C)C(N)=O)C(=O)[C@H](CCC(N)=O)NC(=O)[C@H](Cc1ccc(OP(=O)(O)O)cc1)NC(C)=O (HELM PEPTIDE1{[ac].[O=C([C@H](Cc1ccc(OP(=O)(O)O)cc1)N[*:1])[*:2]].Q.[CCN(CC(=O)[*:2])[*:1]].L.[am]}$$$$V2.0) | 19 | 
29 | CCOCCN(CC(=O)N[C@@H](CC(C)C)C(N)=O)C(=O)[C@H](CCC(N)=O)NC(=O)[C@H](Cc1ccc(OP(=O)(O)O)cc1)NC(C)=O (HELM PEPTIDE1{[ac].[O=C([C@H](Cc1ccc(OP(=O)(O)O)cc1)N[*:1])[*:2]].Q.[CCOCCN(CC(=O)[*:2])[*:1]].L.[am]}$$$$V2.0) | 33 | 
30 | COCCN(CC(=O)N[C@@H](CC(C)C)C(N)=O)C(=O)[C@H](CCC(N)=O)NC(=O)[C@H](Cc1ccc(OP(=O)(O)O)cc1)NC(C)=O (HELM PEPTIDE1{[ac].[O=C([C@H](Cc1ccc(OP(=O)(O)O)cc1)N[*:1])[*:2]].Q.[COCCN(CC(=O)[*:2])[*:1]].L.[am]}$$$$V2.0) | 56 | 
31 | CC(=O)N[C@@H](Cc1ccc(OP(=O)(O)O)cc1)C(=O)N[C@@H](CCC(N)=O)C(=O)N(CC(=O)N[C@@H](CC(C)C)C(N)=O)Cc1ccccc1 (HELM PEPTIDE1{[ac].[O=C([C@H](Cc1ccc(OP(=O)(O)O)cc1)N[*:1])[*:2]].Q.[O=C(CN(Cc1ccccc1)[*:1])[*:2]].L.[am]}$$$$V2.0) | 18.9 | 
